Data on 24 molecules can be found in ChEMBL document CHEMBL1287788, “2-aminohydroxamic acid derivatives as inhibitors of Bacillus cereus phosphatidylcholine preferred phospholipase C PC-PLC(Bc)” (Bioorg Med Chem, 2010).

Series [1] can be described thus: Cytotoxicity against human A549 cells after 24 hrs by MTT assay. The series is classed as cell-based. Conditions: read-out: LD50. (In general: Formazan colour is commonly taken as a measure of viable cells.)
The target of series [2] is T1, Phospholipase C (Bacillus cereus, UniProt P09598).
T1 sequence (P09598 whole entry): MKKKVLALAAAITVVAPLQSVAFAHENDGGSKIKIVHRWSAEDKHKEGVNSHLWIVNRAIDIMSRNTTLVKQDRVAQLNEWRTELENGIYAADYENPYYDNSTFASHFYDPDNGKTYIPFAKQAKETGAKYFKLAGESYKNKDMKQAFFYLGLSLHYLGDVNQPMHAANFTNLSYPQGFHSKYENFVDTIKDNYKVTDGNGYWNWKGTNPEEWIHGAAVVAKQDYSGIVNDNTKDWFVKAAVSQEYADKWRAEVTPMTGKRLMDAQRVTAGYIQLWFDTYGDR
Kind of series: Inhibition of Bacillus cereus phosphatidylcholine preferred phospholipase C after 100 seconds. In a few lines: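 Bacillus cereus PC-PLC activity measured by a coupled read-out: phosphorylcholine released by the enzyme is hydrolysed by alkaline phosphatase, and the freed phosphate ions are quantified. Substrate was 1,2-di-n-hexanoyl-sn-glycero-3-phosphocholine at 2 mM final, below its CMC of 11.1 mM. Compound CMC values were determined so the assay ran under non-micellar conditions.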

Series [3] is described as follows: Critical micelle concentration of the compound. The series is classed as physicochemical.
In series [4] the target is T1, Phospholipase C. Briefly: Non-competitive inhibition of Bacillus cereus phosphatidylcholine preferred phospholipase C by Dixon plot analysis.
Series [5] addresses T2, Phospholipase C (Bacillus cereus) (UniProt P09598).
T2 sequence (whole entry): T1 sequence (P09598 whole entry)
Briefly: Irreversible inhibition of Bacillus cereus phosphatidylcholine preferred phospholipase C assessed as residual activity after 10 mins.

The target of series [6] is T1, Phospholipase C. Briefly: Uncompetitive inhibition of Bacillus cereus phosphatidylcholine preferred phospholipase C by Dixon plot analysis.
Series [7] concerns the target T1, Phospholipase C. Kind of series: Mixed-type inhibition of Bacillus cereus phosphatidylcholine preferred phospholipase C by Dixon plot analysis.

With `CCCCCCC(N)C(=O)N(O)CCC[N+](C)(C)C.Cl.[Cl-]` (centres undefined), in series [1], the CC50 at 24 h was over 100 µM. The IC50 (commonly the concentration that inhibits the measured activity by half) against Phospholipase C [2] was over 500 µM. For the same molecule, the CMC in series [3] was over 500 µM.

As for `CCCCCCCCCCC(NC(=O)OC(C)(C)C)C(=O)N(CCCN(C)C)OCc1ccccc1` (centres undefined), the CC50 at 24 h in series [1] turned out to be 6 µM. For the same molecule, the midpoint of inhibition at Phospholipase C [2], the IC50, lay at 8 µM. The molecule further gave a CMC in series [3] of 10 µM. In addition, the affinity on Phospholipase C [4], expressed as Ki, was 2.5 µM.

Consider `CCCCCCC(NC(=O)OC(C)(C)C)C(=O)N(CCC[N+](C)(C)C)OCc1ccccc1.[I-]` (centres undefined), for which the CC50 at 24 h in series [1] was over 100 µM. This molecule yielded an IC50 at Phospholipase C [2] of 78 µM. In series [3], this molecule showed a CMC of 221 µM.

Turning to `CCCCCCCCCCC(N)C(=O)N(CC[N+](C)(C)C)OCc1ccccc1.Cl.[Cl-]` (centres undefined), the CC50 at 24 h in series [1] was 76.1 µM. In addition, the concentration for half-maximal inhibition (IC50) against Phospholipase C [2] worked out at 10 µM. Also, the CMC in series [3] was over 500 µM.

In the case of `CCCCCCC(N)C(=O)N(CC[N+](C)(C)C)OCc1ccccc1.Cl.[Cl-]` (centres undefined), the CC50 at 24 h in series [1] was over 100 µM. This molecule yielded an IC50 on Phospholipase C [2] of over 500 µM. In series [3], this molecule yielded a CMC of over 500 µM.

As to `CCCCCCCCCCCCCCCCCCC(NC(=O)OC(C)(C)C)C(=O)N(CC[N+](C)(C)C)OCc1ccccc1.[I-]` (centres undefined), the CC50 at 24 h in series [1] is 25.1 µM. In series [3], the CMC was 75 µM.

Take `CCCCCCCCCCCCCCC(NC(=O)OC(C)(C)C)C(=O)N(CC[N+](C)(C)C)OCc1ccccc1.[I-]` (centres undefined): the CC50 at 24 h in series [1] amounted to 27.6 µM. Besides, the Activity in series [5] is 100%. Further, the CMC in series [3] is over 500 µM.

Consider `CCCCCCCCCCC(N)C(=O)N(O)CC[N+](C)(C)C.Cl.[Cl-]` (centres undefined), for which the affinity on Phospholipase C [6] corresponds to a Ki of 12 µM. The CC50 at 24 h in series [1] was over 100 µM. Moreover, at Phospholipase C [2], inhibition was half-maximal at 40 µM (IC50). This molecule gave a CMC in series [3] of over 500 µM.

Take `CCCCCCC(N)C(=O)N(O)CCCN(C)C.Cl.Cl` (centres undefined): in series [1], the CC50 at 24 h is over 100 µM. The molecule also had an IC50 against Phospholipase C [2] of over 500 µM. In series [3], this molecule registered a CMC of over 500 µM.

On to `CCCCCCC(N)C(=O)N(O)CC[N+](C)(C)C.Cl.[Cl-]` (centres undefined), for which the CC50 at 24 h in series [1] is over 100 µM. In addition, on Phospholipase C [2], the IC50 turned out to be 500 µM. In series [3], the CMC is over 500 µM.

Take `CCCCCCC(N)C(=O)N(CCC[N+](C)(C)C)OCc1ccccc1.Cl.[Cl-]` (centres undefined): in series [1], the CC50 at 24 h was over 100 µM. On Phospholipase C [2], this molecule came in with an IC50 of 100 µM. Moreover, the CMC in series [3] was found to be 210 µM.

Consider `CCCCCCCCCCCCCCC(N)C(=O)N(O)CC[N+](C)(C)C.Cl.[Cl-]` (centres undefined), for which the CC50 at 24 h in series [1] amounted to 100 µM. The 50% inhibitory concentration (IC50) on Phospholipase C [2] worked out at 2 µM. In addition, the CMC in series [3] is 120 µM.

For `CCCCCCCCCCC(NC(=O)OC(C)(C)C)C(=O)N(CC[N+](C)(C)C)OCc1ccccc1.[I-]` (centres undefined), the CC50 at 24 h in series [1] was 28.2 µM. Also, at Phospholipase C [2], half-maximal inhibition (IC50) required 5 µM. In addition, in series [3], the CMC was over 500 µM.

Regarding `CCCCCCC(NC(=O)OC(C)(C)C)C(=O)N(CCCN(C)C)OCc1ccccc1` (centres undefined), the CC50 at 24 h in series [1] was 21 µM. For the same molecule, the IC50 against Phospholipase C [2] worked out at 77 µM. This molecule also gave a CMC in series [3] of 75 µM.

Turning to `CCCCCCCCCCCCCCC(N)C(=O)N(CC[N+](C)(C)C)OCc1ccccc1.Cl.[Cl-]` (centres undefined), the CC50 at 24 h in series [1] was found to be 75.3 µM. The same molecule registered an IC50 on Phospholipase C [2] of 4 µM. The CMC in series [3] came to 90 µM.

Turning to `CCCCCCCCCCCCCCCCCCC(N)C(=O)N(O)CC[N+](C)(C)C.Cl.[Cl-]` (centres undefined), the CC50 at 24 h in series [1] was determined as 52.7 µM. This molecule registered an IC50 on Phospholipase C [2] of 4 µM. This molecule had a CMC in series [3] of 50 µM.

Turning to `CCCCCCCCCCC(N)C(=O)N(O)CCC[N+](C)(C)C.Cl.[Cl-]` (centres undefined), in series [1], the CC50 at 24 h is over 100 µM. The Ki (in general, the equilibrium dissociation constant of an inhibitor or competing ligand from its target) on Phospholipase C [7] was 26 µM. At Phospholipase C [2], this molecule yielded an IC50 of 58 µM. For the same molecule, the CMC in series [3] turned out to be 97 µM.

Consider `CCCCCCC(N)C(=O)N(CCCN(C)C)OCc1ccccc1.Cl.Cl` (centres undefined), for which the CC50 at 24 h in series [1] was over 100 µM. Also, the 50% inhibitory concentration (IC50) against Phospholipase C [2] is over 500 µM. The molecule further registered a CMC in series [3] of 158 µM.

For `CCCCCCCCCCC(N)C(=O)N(O)CCCN(C)C.Cl.Cl` (centres undefined), in series [1], the CC50 at 24 h was determined as 40 µM. Moreover, on Phospholipase C [2], the IC50 stood at 100 µM. The molecule further yielded a CMC in series [3] of 79 µM.

With `CCCCCCCCCCC(N)C(=O)N(CCCN(C)C)OCc1ccccc1.Cl.Cl` (centres undefined), the CC50 at 24 h in series [1] amounted to 7 µM. On Phospholipase C [2], this molecule yielded an IC50 of 32 µM. In addition, the CMC in series [3] stood at 8 µM.

On to `CCCCCCC(NC(=O)OC(C)(C)C)C(=O)N(CC[N+](C)(C)C)OCc1ccccc1.[I-]` (centres undefined), for which the CC50 at 24 h in series [1] is over 100 µM. The half-maximal inhibitory concentration (IC50) on Phospholipase C [2] turned out to be 56 µM. In series [3], this molecule gave a CMC of over 500 µM.

For `CCCCCCCCCCCCCCCCCCC(N)C(=O)N(CC[N+](C)(C)C)OCc1ccccc1.Cl.[Cl-]` (centres undefined), the CC50 at 24 h in series [1] stood at 29 µM. For the same molecule, the half-maximal inhibitory concentration (IC50) against Phospholipase C [2] was found to be 4 µM. The molecule further gave a CMC in series [3] of 10 µM.

Turning to `CCCCCCCCCCC(N)C(=O)N(CCC[N+](C)(C)C)OCc1ccccc1.Cl.[Cl-]` (centres undefined), the CC50 at 24 h in series [1] was 43.4 µM. At Phospholipase C [2], this molecule gave a concentration for half-maximal inhibition (IC50) of 50 µM. In addition, in series [3], the CMC came to 141 µM.

`CCCCCCCCCCC(NC(=O)OC(C)(C)C)C(=O)N(CCC[N+](C)(C)C)OCc1ccccc1.[I-]` (centres undefined): the CC50 at 24 h in series [1] came out at 17 µM. On Phospholipase C [7], this molecule registered a Ki of 2.5 µM. In series [3], this molecule showed a CMC of 40 µM.
